Data set [1] has as its target Dipeptidyl peptidase 4 (Homo sapiens, UniProt P27487). Put plainly: Competitive inhibition of human recombinant DPP4 using AP-pNA as substrate preincubated for 30 mins followed by substrate addition measured after 30 mins by spectrophotometric analysis.
For data set [2], the target named is DPP4 (dipeptidyl peptidase 4) (Rattus norvegicus, UniProt P14740). In words: Metabolic stability in rat serum assessed as half life of DPP4-mediated compound degradation. Format: ADME, cell-free.
Sequence of DPP4 (dipeptidyl peptidase 4) (Rattus norvegicus, UniProt P14740) (P14740 whole entry): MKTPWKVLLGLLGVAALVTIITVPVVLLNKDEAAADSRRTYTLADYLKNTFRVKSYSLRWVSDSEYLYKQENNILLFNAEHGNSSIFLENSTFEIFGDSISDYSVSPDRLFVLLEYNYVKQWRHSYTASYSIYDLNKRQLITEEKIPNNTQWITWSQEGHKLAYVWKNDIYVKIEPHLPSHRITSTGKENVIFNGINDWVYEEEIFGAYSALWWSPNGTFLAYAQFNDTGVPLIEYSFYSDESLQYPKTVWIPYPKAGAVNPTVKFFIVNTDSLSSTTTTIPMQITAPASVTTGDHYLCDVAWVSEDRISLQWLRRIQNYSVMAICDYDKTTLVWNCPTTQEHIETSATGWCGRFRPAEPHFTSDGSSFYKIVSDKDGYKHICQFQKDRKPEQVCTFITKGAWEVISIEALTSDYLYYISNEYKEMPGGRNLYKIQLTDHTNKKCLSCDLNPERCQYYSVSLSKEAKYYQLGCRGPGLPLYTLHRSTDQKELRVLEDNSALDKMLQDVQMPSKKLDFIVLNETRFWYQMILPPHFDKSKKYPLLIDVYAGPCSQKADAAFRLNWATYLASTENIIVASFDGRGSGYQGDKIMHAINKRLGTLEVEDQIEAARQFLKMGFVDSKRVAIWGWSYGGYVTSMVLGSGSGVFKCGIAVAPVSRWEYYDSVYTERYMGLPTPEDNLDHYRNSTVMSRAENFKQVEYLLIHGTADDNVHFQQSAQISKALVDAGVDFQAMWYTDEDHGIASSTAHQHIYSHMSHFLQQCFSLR
Data set [3] has as its target Dipeptidyl peptidase 4 (Sus scrofa, UniProt P22411). Put plainly: Stability of the compound assessed as porcine DPP4-mediated compound degradation at 0.1 mM measured over 30 mins by reverse-phase HPLC/MS analysis. Format: ADME. The following applies: pig, 0.5 h, 100 µM. The procedure, abridged:
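Peptide (0.1 mM) incubated at 37 °C with DPP IV purified from porcine kidney (10 mU/mL) in 50 mM HEPES, 0.14 M NaCl, pH 8.0. Samples taken at set times and quenched with 10% (v/v) 0.1 M HCl. Intact peptide quantified by reverse-phase HPLC-MS and expressed as percent of the time-0 amount.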

For another data set, the target named is Trypsin (Sus scrofa, UniProt P00761). Put plainly: Stability of the compound assessed as porcine pancreatic trypsin-mediated compound degradation at 0.1 mM after 10 secs by reverse-phase HPLC/MS analysis. Format: ADME. The following applies: pig, isolated protein, 10 s, 100 µM. The procedure, abridged:
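Peptide (0.1 mM) incubated at 37 °C with 100 nM purified porcine pancreatic trypsin in 50 mM Tris-HCl, 20 mM CaCl₂, pH 8.0. Timed samples were acid-quenched with 10% (v/v) 0.1 M HCl, then analysed by reverse-phase HPLC-MS. Mean ± range of two independent experiments.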

Data set [4] concerns the target Chymotrypsinogen A (Bos taurus) (UniProt P00766). Put plainly: Stability of the compound assessed as bovine pancreatic chymotrypsin-mediated compound degradation at 0.1 mM after 10 secs by reverse-phase HPLC/MS analysis. To be noted: cow, isolated protein, 10 s, 100 µM.
The target in data set [5] is DPP4 (dipeptidyl peptidase 4) (Homo sapiens, UniProt P27487). In words: Metabolic stability in human plasma assessed as half life of DPP4-mediated compound degradation. In kind it is ADME.
Sequence of DPP4 (dipeptidyl peptidase 4) (Homo sapiens, UniProt P27487) (P27487 whole entry): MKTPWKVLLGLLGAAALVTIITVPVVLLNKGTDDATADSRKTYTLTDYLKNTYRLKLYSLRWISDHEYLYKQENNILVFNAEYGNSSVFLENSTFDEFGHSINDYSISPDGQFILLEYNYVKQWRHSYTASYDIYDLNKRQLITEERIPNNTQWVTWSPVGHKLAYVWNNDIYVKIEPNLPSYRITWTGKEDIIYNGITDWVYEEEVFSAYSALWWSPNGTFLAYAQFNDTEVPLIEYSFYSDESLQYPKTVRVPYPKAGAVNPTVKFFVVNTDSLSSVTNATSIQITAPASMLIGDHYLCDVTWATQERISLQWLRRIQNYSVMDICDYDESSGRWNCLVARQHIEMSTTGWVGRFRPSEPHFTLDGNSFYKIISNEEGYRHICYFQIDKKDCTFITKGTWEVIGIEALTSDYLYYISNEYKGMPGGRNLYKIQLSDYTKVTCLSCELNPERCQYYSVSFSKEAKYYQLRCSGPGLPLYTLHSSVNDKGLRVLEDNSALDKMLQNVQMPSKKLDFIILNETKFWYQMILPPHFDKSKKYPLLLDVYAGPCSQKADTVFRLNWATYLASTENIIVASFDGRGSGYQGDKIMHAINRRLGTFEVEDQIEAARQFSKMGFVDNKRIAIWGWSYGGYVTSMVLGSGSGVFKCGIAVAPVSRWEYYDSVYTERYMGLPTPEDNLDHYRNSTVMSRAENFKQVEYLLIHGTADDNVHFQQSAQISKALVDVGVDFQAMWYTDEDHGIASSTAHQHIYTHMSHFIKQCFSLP

The structures appear in SMILES notation. Peptide text beside a SMILES is read from it.

Sequence of Dipeptidyl peptidase 4 (Homo sapiens, UniProt P27487) (P27487 whole entry): as above
Sequence of Dipeptidyl peptidase 4 (Sus scrofa, UniProt P22411) (P22411 whole entry): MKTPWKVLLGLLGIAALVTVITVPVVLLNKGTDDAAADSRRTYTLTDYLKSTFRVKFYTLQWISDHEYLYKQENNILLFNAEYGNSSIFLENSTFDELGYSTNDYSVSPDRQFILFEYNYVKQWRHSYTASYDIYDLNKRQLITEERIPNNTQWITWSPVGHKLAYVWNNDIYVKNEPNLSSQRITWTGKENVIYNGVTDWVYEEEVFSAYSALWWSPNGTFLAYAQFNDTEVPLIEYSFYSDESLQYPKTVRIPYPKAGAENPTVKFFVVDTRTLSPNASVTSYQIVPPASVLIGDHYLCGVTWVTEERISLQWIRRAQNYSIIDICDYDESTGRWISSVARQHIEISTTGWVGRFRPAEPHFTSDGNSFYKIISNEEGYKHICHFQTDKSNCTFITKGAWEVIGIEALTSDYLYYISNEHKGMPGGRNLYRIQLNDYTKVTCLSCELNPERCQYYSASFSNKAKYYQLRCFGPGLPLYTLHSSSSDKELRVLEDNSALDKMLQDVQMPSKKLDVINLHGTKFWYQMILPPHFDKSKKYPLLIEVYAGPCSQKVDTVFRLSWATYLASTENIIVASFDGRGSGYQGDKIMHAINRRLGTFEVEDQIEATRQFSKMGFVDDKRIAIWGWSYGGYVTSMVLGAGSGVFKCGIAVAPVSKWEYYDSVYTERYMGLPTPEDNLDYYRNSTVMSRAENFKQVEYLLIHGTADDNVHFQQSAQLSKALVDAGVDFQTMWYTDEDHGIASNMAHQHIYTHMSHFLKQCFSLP
Sequence of Trypsin (P00761 whole entry): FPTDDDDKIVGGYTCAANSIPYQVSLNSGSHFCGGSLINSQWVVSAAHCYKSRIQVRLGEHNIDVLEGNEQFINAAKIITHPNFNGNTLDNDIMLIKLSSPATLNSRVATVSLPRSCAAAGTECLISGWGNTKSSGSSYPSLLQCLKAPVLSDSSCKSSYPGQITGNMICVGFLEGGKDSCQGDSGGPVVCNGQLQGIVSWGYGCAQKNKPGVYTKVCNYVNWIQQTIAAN

One may read the Ki as the equilibrium dissociation constant of an inhibitor or competing ligand from its target. As a reminder, the half-life is how long it takes for the measured level to halve. In the case of `CC(C)[C@H](N)C(=O)N1CCC[C@H]1C(=O)N[C@@H](CC(=O)O)C(=O)N1CCC[C@H]1C(=O)N[C@@H](CCCNC(=N)N)C(N)=O` (H-VPDPR-NH2), the Ki at Dipeptidyl peptidase 4 [1] came to 142 µM. The half-life in data set [2] came to 5 min.

In the case of `CC[C@H](C)[C@H](NC(=O)[C@H](Cc1ccccc1)NC(=O)[C@H](CCC(=O)O)NC(=O)[C@H](CCCCN)NC(=O)[C@H](C)NC(=O)[C@H](C)NC(=O)[C@H](CCC(N)=O)NC(=O)CNC(=O)[C@H](CCC(=O)O)NC(=O)[C@H](CC(C)C)NC(=O)[C@H](Cc1ccc(O)cc1)NC(=O)[C@H](CO)NC(=O)[C@H](CO)NC(=O)[C@@H](NC(=O)[C@H](CC(=O)O)NC(=O)[C@H](CO)NC(=O)[C@@H](NC(=O)[C@H](Cc1ccccc1)NC(=O)[C@@H](NC(=O)CNC(=O)[C@H](CCC(=O)O)NC(=O)[C@H](C)NC(=O)[C@@H](N)Cc1c[nH]cn1)[C@@H](C)O)[C@@H](C)O)C(C)C)C(=O)N[C@@H](C)C(=O)N[C@@H](Cc1c[nH]c2ccccc12)C(=O)N[C@@H](CC(C)C)C(=O)N[C@H](C(=O)N[C@@H](CCCCN)C(=O)NCC(=O)N[C@@H](CCCNC(=N)N)C(N)=O)C(C)C`, the Stability result at Dipeptidyl peptidase 4 [3] was “Stable”; at Trypsin, “Unstable”; in data set [4], “Unstable”.

As to `CC[C@H](C)[C@H](NC(=O)[C@H](CCCNC(=N)N)NC(=O)[C@H](CC(=O)O)NC(=O)[C@H](CCSC)NC(=O)[C@H](CCCCN)NC(=O)[C@H](CCCNC(=N)N)NC(=O)CNC(=O)[C@H](Cc1ccccc1)NC(=O)[C@H](CS)NC(=O)CNC(=O)[C@H](CO)NC(=O)CNC(=O)[C@H](CCC(N)=O)NC(=O)[C@@H](NC(=O)[C@H](CCSC)NC(=O)[C@H](CCCCN)NC(=O)[C@@H]1CCCN1C(=O)[C@@H](N)CO)C(C)C)C(=O)N[C@@H](CO)C(=O)N[C@@H](CO)C(=O)N[C@@H](CO)C(=O)N[C@@H](CO)C(=O)NCC(=O)N[C@@H](CC(C)C)C(=O)NCC(=O)N[C@@H](CS)C(=O)N[C@@H](CCCCN)C(=O)N[C@H](C(=O)N[C@@H](CC(C)C)C(=O)N[C@@H](CCCNC(=N)N)C(=O)N[C@@H](CCCNC(=N)N)C(=O)N[C@@H](Cc1cnc[nH]1)C(N)=O)C(C)C`, the half-life in data set [5] worked out at 15 min.

The record behind these values is ChEMBL document CHEMBL3085773, “A general method for making peptide therapeutics resistant to serine protease degradation: application to dipeptidyl peptidase IV substrates” (J Med Chem, 2013).
